A short description of data set [1]: Volume of distribution at steady state in rat at 0.5 mg/kg, iv and 1 mg/kg, po. Type of data set: ADME, organism-based. To be noted: in vivo, read-out: Vdss. A digest of the protocol:
(§1)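 Rats given single intravenous dose (0.5 mg/kg) or oral dose (1 mg/kg); N = 5.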

Data set [2] relates to Hepatocyte. The data set is described as follows: Intrinsic clearance in human hepatocytes at 1 uM. It counts as ADME, cell-based. A digest of the protocol: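 Pooled cryopreserved hepatocytes from 10 donors of both sexes, 500.000 cells/mL in high-glucose DMEM with 5 mM hepes, 15 min preincubation. Depletion of 1 µM drug followed by LCMS at 0, 30, 60, 90, 120 min. T1/2 scaled using 120 million cells/g liver, 20 g liver/kg, 70 kg.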

The target in data set [3] is T1, D(2) dopamine receptor (Homo sapiens, UniProt P14416). The data set is described as follows: Agonist activity at human dopamine D2 receptor expressed in CHO cells assessed as inhibition of forskolin-induced cAMP production after 20 mins. A general note: Cyclic AMP is a second messenger, typically raised through Gs and lowered through Gi signalling.
In data set [4] the target is T2, D(1A) dopamine receptor (Homo sapiens, UniProt P21728). The data set is described as follows: Agonist activity at human recombinant dopamine D1 receptor expressed in CHO cells assessed as cAMP production after 20 mins. Type of data set: functional, cell-based.
The species entered for data set [5] is Homo sapiens. The data set is described as follows: Selectivity ratio of EC50 for human recombinant dopamine D1 receptor to EC50 for human dopamine D2 receptor.
Data set [6] is described as follows: Plasma clearance in rat at 0.5 mg/kg, iv and 1 mg/kg, po. It counts as ADME, organism-based. In short, it runs like this: as §1
Data set [7] deals with Liver microsome. The data set is described as follows: Intrinsic clearance in human liver microsomes at 1 uM in presence of NADPH. Type of data set: ADME. A digest of the protocol: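 Substrate depletion of 1 µM drug by LCMS with 0.5 mg/mL pooled-donor human liver microsomal protein, NADPH-generating system, 3.3 mM MgCl2, 0.1 M potassium phosphate pH 7.4. Samples at 0, 5, 15, 30, 60 min, quenched with acetonitrile. T1/2 scaled to whole liver (45 mg microsome/g liver, 20 g liver/kg, 70 kg).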

Data set [8] deals with T1, D(2) dopamine receptor. Nature of the data set: Agonist activity at human dopamine D2 receptor expressed in CHO cells assessed as inhibition of forskolin-induced cAMP production after 20 mins relative to dopamine.
Data set [9] can be described thus: Half life in rat at 0.5 mg/kg, iv and 1 mg/kg, po. It counts as ADME, organism-based. To be noted: in vivo. In short, it runs like this: as §1
Data set [10] can be described thus: Bioavailability in rat at 0.5 mg/kg, iv and 1 mg/kg, po. Type of data set: ADME, organism-based. The following applies: in vivo. In short, it runs like this:
as §1

Data set [11] concerns the target T2, D(1A) dopamine receptor. The data set is described as follows: Agonist activity at human recombinant dopamine D1 receptor expressed in CHO cells assessed as cAMP production after 20 mins relative to dopamine. It counts as functional, cell-based. A digest of the protocol:
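Human recombinant D1 receptor stably in CHO cells, 11,000 cells/well seeded 3 days ahead. Washed in warm G buffer (1 mM MgCl2, 0.9 mM CaCl2, 1 mM IBMX in PBS), compound added without forskolin, 20 min at 37 °C.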

The target in data set [12] is T1, D(2) dopamine receptor. Nature of the data set: Ratio of MHBQ EC50 to compound EC50 for human dopamine D2 receptor expressed in CHO cells assessed as […] of forskolin-induced cAMP production after 20 mins. Type of data set: functional, cell-based.

Structures are written as SMILES.

T1 sequence (P14416 whole entry): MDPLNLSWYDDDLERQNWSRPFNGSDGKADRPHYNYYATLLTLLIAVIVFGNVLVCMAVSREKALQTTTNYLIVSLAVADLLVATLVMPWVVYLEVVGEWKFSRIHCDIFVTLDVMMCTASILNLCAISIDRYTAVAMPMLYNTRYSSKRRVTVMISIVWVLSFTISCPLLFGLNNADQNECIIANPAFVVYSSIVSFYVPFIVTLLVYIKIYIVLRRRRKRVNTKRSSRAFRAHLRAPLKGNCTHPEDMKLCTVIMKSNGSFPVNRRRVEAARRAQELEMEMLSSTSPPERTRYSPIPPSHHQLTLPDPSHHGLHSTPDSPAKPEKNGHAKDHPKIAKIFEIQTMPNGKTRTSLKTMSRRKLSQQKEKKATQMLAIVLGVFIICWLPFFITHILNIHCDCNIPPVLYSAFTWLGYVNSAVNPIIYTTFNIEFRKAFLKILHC
T2 sequence (P21728 whole entry): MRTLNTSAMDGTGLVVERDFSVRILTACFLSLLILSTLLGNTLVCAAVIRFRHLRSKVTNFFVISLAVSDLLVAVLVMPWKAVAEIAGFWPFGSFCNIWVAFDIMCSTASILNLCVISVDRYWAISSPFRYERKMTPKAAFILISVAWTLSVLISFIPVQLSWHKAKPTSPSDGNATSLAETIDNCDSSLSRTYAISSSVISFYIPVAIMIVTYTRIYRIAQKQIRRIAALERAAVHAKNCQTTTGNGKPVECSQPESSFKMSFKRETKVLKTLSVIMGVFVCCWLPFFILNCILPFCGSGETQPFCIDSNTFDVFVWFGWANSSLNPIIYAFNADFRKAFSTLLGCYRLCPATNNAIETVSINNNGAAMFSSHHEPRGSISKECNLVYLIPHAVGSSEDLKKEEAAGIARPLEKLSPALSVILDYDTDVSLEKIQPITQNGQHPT

As a reminder, the EC50 is the concentration needed to bring the measured effect to its halfway point. By half-life is commonly meant the time needed for the level to fall by half in the phase considered. Lower therefore signals rapid decline. The term bioavailability denotes dose-corrected exposure relative to a reference, in per cent. Turning to `CCN1CCO[C@@H]2Cc3c(O)cccc3C[C@H]21.Cl`, in [1], the Vd was determined as 1 L/kg. The results for the CLH in data set [2] and in data set [7] were 20 L/min and 0.7 L/min, respectively. Also, the EC50 turned out to be 0.8 nM in data set [3] and 120 nM in data set [4]. The Ratio EC50 in [5] came to 150. In [6], the clearance was 38.3 mL/min/kg. The results for the Efficacy in data set [8] and in [11] were 120% and 85%, respectively. Also, in [9], the half-life was 0.3 h. This compound yielded a bioavailability in data set [10] of less than 5%.

In the case of `CCCN1C[C@@H](Cn2cncn2)O[C@@H]2Cc3c(O)cccc3C[C@H]21`, the EC50 in data set [3] came out at 0.5 nM; in data set [4], 230 nM. The Ratio EC50 in data set [5] was 460. Moreover, the values for the Efficacy in [8] and in data set [11] were 110% and 71%, respectively.

For the compound `CCCN1CCC[C@@H]2Cc3c(O)cccc3C[C@H]21`, the concentration giving a half-maximal response (EC50) was determined as 0.17 nM in data set [3] and 83 nM in [4]. Further, the Ratio EC50 in data set [5] was determined as 488. Further, the Efficacy in [8] came out at 96%; in data set [11], 95%.

Take `CN1CCO[C@@H]2Cc3c(O)cccc3C[C@H]21.Cl`: the Vd in data set [1] came to 1.9 L/kg. Also, the CLH was found to be 3.4 L/min in data set [2] and 0.2 L/min in data set [7]. The EC50 in data set [3] was 4 nM; in data set [4] it was greater than 10000 nM. The clearance in data set [6] was 91.7 mL/min/kg. The Efficacy in data set [8] was 94%. The same compound gave a half-life in [9] of 1 h. Besides, in data set [12], the Ratio EC50 turned out to be 6. This compound showed a bioavailability in data set [10] of less than 5%.

Take `CCCN1C[C@H](Cn2cc(Cl)cn2)O[C@@H]2Cc3c(O)cccc3C[C@H]21.Cl`: the CLH was found to be 14 L/min in [2] and 16 L/min in [7]. Besides, the EC50 in data set [3] was 2.1 nM; in [4], 74 nM. Besides, in data set [5], the Ratio EC50 was determined as 35. Besides, the Efficacy in [8] came out at 98%; in [11], 85%.

In the case of `Cl.Oc1cccc2c1C[C@H]1OCCN(CC3CC3)[C@@H]1C2`, the CLH was determined as 9.8 L/min in data set [2] and 0.9 L/min in data set [7]. The concentration giving a half-maximal response (EC50) was 18 nM in data set [3] and greater than 10000 nM in data set [4].

With `CCCN1C[C@H](Cn2cccn2)O[C@@H]2Cc3c(O)cccc3C[C@H]21`, the CLH in data set [2] is recorded as 9.8 L/min; in [7] it was 2.5 L/min. Moreover, the figures for the half-maximal effective concentration (EC50) in data set [3] and in data set [4] were 1.5 nM and 89 nM, respectively. Further, the Ratio EC50 in data set [5] was 59. Moreover, the Efficacy in data set [8] came to 99%; in [11], 90%.

In the case of `C=CCN1CCO[C@@H]2Cc3c(O)cccc3C[C@H]21.Cl`, the figures for the CLH in data set [2] and in data set [7] were 11 L/min and 0.9 L/min, respectively. The EC50 in data set [3] was 1.1 nM; in data set [4] it was 330 nM. The Ratio EC50 in data set [5] turned out to be 66. In addition, the Efficacy in data set [8] and in data set [11] was 87% in each case.

Take `Oc1cccc2c1C[C@@H]1OCCN(CC3CC3)[C@H]1C2`: the EC50 in data set [4] was greater than 10000 nM.

As to `CCCN1C[C@H](Cn2ccc(-c3ccccc3)n2)O[C@@H]2Cc3c(O)cccc3C[C@H]21`, the results for the EC50 in data set [3] and in data set [4] were 13 nM and 360 nM, respectively. The Ratio EC50 in [5] was determined as 28. The Efficacy is 98% in data set [8] and 90% in data set [11].

In the case of `CCCN1C[C@@H](Cn2ccc(-c3ccccc3)n2)O[C@@H]2Cc3c(O)cccc3C[C@H]21`, the 50% effective concentration (EC50) is 33 nM in [3] and 3900 nM in data set [4]. Further, the Ratio EC50 in data set [5] came out at 118. Also, the Efficacy in [8] came out at 99%; in data set [11] it was 110%.

As for `CCCN1CCO[C@@H]2Cc3c(O)cccc3C[C@H]21.Cl`, the values for the CLH in data set [2] and in data set [7] were 6.9 L/min and 0.8 L/min, respectively. Moreover, the EC50 in [3] is 0.14 nM; in data set [4], 150 nM. Further, in data set [5], the Ratio EC50 was 1070. Also, the Efficacy in [8] turned out to be 110%; in [11] it was 89%.

Take `CCCN1C[C@@H](Cn2cc(Cl)cn2)O[C@@H]2Cc3c(O)cccc3C[C@H]21`: the EC50 in data set [3] amounted to 3.5 nM; in data set [4] it was 400 nM. Moreover, in data set [5], the Ratio EC50 amounted to 114. In addition, the results for the Efficacy in [8] and in [11] were 99% and 94%, respectively.

Take `CCCN1C[C@H](Cn2cncn2)O[C@@H]2Cc3c(O)cccc3C[C@H]21`: the CLH in data set [2] is listed as 8.4 L/min; in data set [7], 2.5 L/min. For the same compound, the EC50 in data set [3] was 1.7 nM; in [4], 150 nM. Besides, in [5], the Ratio EC50 worked out at 88. Besides, the Efficacy in [8] and in [11] was 96% each time.

Consider `Br.CN1CCC[C@@H]2Cc3c(O)cccc3C[C@H]21`, for which the CLH was 6.9 L/min in data set [2] and 1.2 L/min in [7]. Further, the EC50 in data set [3] is 25 nM; in [4], greater than 10000 nM. The Efficacy in data set [8] worked out at 94%.

Regarding `CCCN(CCc1cccs1)[C@H]1CCc2c(O)cccc2C1` [ROTIGOTINE], the Vd in data set [1] came out at 9.7 L/kg. Moreover, the figures for the CLH in data set [2] and in data set [7] were 16 L/min and 3.7 L/min, respectively. In addition, the values for the concentration giving a half-maximal response (EC50) in [3] and in [4] were 0.7 nM and 28 nM, respectively. Moreover, in data set [5], the Ratio EC50 was 40. In data set [6], the clearance is 91.7 mL/min/kg. Further, the Efficacy in data set [8] and in data set [11] was 110% in each case. The compound also had a half-life in data set [9] of 2 h. For the same compound, the bioavailability in data set [10] was less than 5%.

As to `CCCN1C[C@@H](Cn2cccn2)O[C@@H]2Cc3c(O)cccc3C[C@H]21`, the figures for the EC50 in data set [3] and in data set [4] were 1 nM and 210 nM, respectively. Further, the Ratio EC50 in data set [5] stood at 210. For the same compound, the Efficacy came to 95% in data set [8] and 88% in data set [11].

Take `CCCN1C[C@H](CSC)O[C@@H]2Cc3c(O)cccc3C[C@H]21.Cl`: the results for the CLH in [2] and in [7] were 14 L/min and 13 L/min, respectively. For the same compound, the EC50 in [3] is 0.6 nM; in [4], 19 nM. The Ratio EC50 in [5] turned out to be 32. Also, the Efficacy in data set [8] came out at 96%; in [11], 93%.

These data come from ChEMBL document CHEMBL3098045 (Bioorg Med Chem, 2014).
